Data reported in ChEMBL document CHEMBL1129567, “Structure-based design of novel, urea-containing FKBP12 inhibitors” (J Med Chem, 1996).

Target: Peptidyl-prolyl cis-trans isomerase FKBP1A (Homo sapiens, UniProt P62942)
Test: Apparent inhibition constant of Wild-type human recombinant FK506 binding protein 12
Details: read-out: Ki app
How it was run: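 Wild-type human recombinant FKBP12 (E. coli-expressed, purified), 90 nM, chymotrypsin-coupled continuous spectrophotometric cis-trans isomerase assay with 100 µM cis succinyl-Ala-Leu-Pro-Phe-p-nitroanilide (stock in trifluoroethanol/240 mM LiCl) at 10 or 15 °C. Buffer: 50 mM HEPES pH 8.0, 100 mM NaCl, 100 µM 2-mercaptoethanol, 1% DMSO, 6 mg/mL chymotrypsin. Read for 5 min. Fit to competitive tight-binding equation corrected for uncatalyzed isomerization.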

Sequence of Peptidyl-prolyl cis-trans isomerase FKBP1A (P62942 whole entry): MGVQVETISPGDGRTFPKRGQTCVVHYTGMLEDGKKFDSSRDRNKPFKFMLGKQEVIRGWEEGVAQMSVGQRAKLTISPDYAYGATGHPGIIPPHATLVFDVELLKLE

Row | SMILES | Ki [nM]
1 | COC(=O)[C@@H]1CCC[C@H]2CCN(Cc3ccccc3)C(=O)N21 | 67000
2 | CC1(CNC(=O)N2CCCC[C@H]2C(=O)OCc2cccc(Oc3ccccc3)c2)CCCCC1 | 200
3 | CC(C)(C)CNC(=O)N1CCCC[C@H]1C(=O)OCc1cccc(Oc2ccccc2)c1 | 220
4 | CC(C)(C)CNC(=O)N1CCCC[C@H]1C(=O)OCc1ccccc1 | 790
5 | COc1cccc(CCCOC(=O)[C@@H]2CCCCN2C(=O)NCC(C)(C)C)c1 | 370
6 | CC1(CNC(=O)N2CCCC[C@H]2C(=O)OCc2ccccc2)CCCCC1 | 550
7 | CCCN1CC[C@@H]2CCC[C@@H](C(=O)OCc3ccccc3)N2C1=O | 24000
8 | CCCN1CC[C@@H]2CCC[C@@H](C(=O)OC)N2C1=O | 83000
9 | CC(C)(C)CNC(=O)N1CCCC[C@H]1C(=O)O[C@H](CCc1ccccc1)c1ccccc1 | 350
10 | CC(C)(CO)CNC(=O)N1CCCC[C@H]1C(=O)OCc1ccccc1 | 8400
11 | CC(C)(C)CNC(=O)N1CCCC[C@H]1C(=O)OCCCCc1ccccc1 | 150
12 | C=C(C)CNC(=O)N1CCCC[C@H]1C(=O)OCc1ccccc1 | 7200
13 | O=C(OCc1ccccc1)[C@@H]1CCCCN1C(=O)NCc1ccccc1 | 6500
14 | O=C(OCc1ccccc1)[C@@H]1CCC[C@H]2CCN(Cc3ccccc3)C(=O)N21 | 14000
15 | CC1(CNC(=O)N2CCCC[C@H]2C(=O)OCCCCc2ccccc2)CCCCC1 | 120
16 | CC1(CNC(=O)N2CCCC[C@H]2C(=O)OCc2ccccc2)CCCC1 | 570
17 | COc1cc(CCCOC(=O)[C@@H]2CCCCN2C(=O)NCC(C)(C)C)cc(OC)c1OC | 390
